High-throughput results (PubChem)
Most compounds without a hit are left out; they make up all but 2.2% or so of the library.
PHOSPHO1 block: PHOSPHO1 (human) inhibition; recombinant PHOSPHO1, absorbance phosphatase assay; inhibition, % at 13.3 µM; 290,000 tested, 1.1% active; in the data active means inhibition above about 60%
Target sequence (Q8TCT1 whole entry, looked up): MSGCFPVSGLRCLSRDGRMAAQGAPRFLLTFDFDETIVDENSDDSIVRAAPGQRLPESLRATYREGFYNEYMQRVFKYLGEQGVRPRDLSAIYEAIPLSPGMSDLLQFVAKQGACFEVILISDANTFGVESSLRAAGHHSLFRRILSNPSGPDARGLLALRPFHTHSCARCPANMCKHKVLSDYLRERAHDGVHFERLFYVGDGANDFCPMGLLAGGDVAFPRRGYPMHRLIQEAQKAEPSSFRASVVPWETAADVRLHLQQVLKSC
PvdQ acylase: P. aeruginosa PvdQ acylase inhibition; purified PvdQ acylase, fluorescence plate reader; inhibition, % at 10 µM; 340,000 tested, 0.063% active; AID 488965; in the data active means inhibition above about 30%, passing the limit was not always enough;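 further: 0% = vehicle neutral wells and 100% = reference inhibitor wells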
VIM-2 inhibitor: blocks Pseudomonas aeruginosa VIM-2 metallo-beta-lactamase. purified VIM-2, nitrocefin hydrolysis, epi-absorbance fluorescence. inhibition, % at 5.6 µM. 290,000 tested, 0.89% active;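 active means inhibition above the mean of all tested compounds plus 3 SD, cutoff set per screening run, cut at about 7.5% in these data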;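 further: red hydrolysis product quenches plate fluorescence so inhibitors raise well fluorescence; 0% = enzyme with DMSO and 100% = DMSO without enzyme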
Yeast superoxide: lowers age-related superoxide in aged yeast cells. S. cerevisiae aged cells, superoxide DHE fluorescence; hits give low values. superoxide response (% of plate mean), % at 10 µM. 330,000 tested, 0.18% active;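 active means superoxide response under a set limit, about three screen SD below normal, cut at about 65% in these data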;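 further: yeast aged for seven days with compound at 30 °C before DHE staining; 100% = average MFI of all compound-treated wells on the plate with controls excluded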
IMP-1 inh: inhibitors of Pseudomonas aeruginosa IMP-1 metallo-beta-lactamase; purified IMP-1, nitrocefin hydrolysis, epi-absorbance fluorescence; 290,000 tested, 0.45% active; inhibition, % at 5.6 µM; AID 1556;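 active means inhibition above the mean plus 3 SD of all compounds in the same screening run, cut at about 4.5% in these data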;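 further: 0% = IMP-1 with DMSO and 100% = DMSO wells lacking enzyme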
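System – purified recombinant IMP-1 beta-lactamase · Input – IMP-1 dispensed at 0.2 nM · Timing – 15 min preincubation plus 25 min reaction at 25 °C · Signal – Epi-absorbance fluorescence, 480 nm excitation, 530 nm emission · Measure – percent IMP-1 inhibition derived from blank-referenced optical density · Controls – Enzyme-plus-DMSO low control, enzyme-free DMSO high control · Replication – singlicate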
An asterisk follows results filed as active.

CC(=O)N(C)c1ccc(NC(=O)/C=C/c2ccccc2Cl)cc1 was read as PHOSPHO1 block 95*, PvdQ acylase -1, VIM-2 inhibitor -2, Yeast superoxide 85 and IMP-1 inh -2.
Cn1c(C(=O)NCCN2CCN(c3ccccc3F)CC2)cc2c(=O)n(C)c3ccccc3c21 was read as PHOSPHO1 block -14, PvdQ acylase -6, VIM-2 inhibitor 8.8*, Yeast superoxide 106 and IMP-1 inh -1.
O=C(CN1CCCCC1)c1c[nH]c2ccccc12 was read as PHOSPHO1 block 10, PvdQ acylase -23, VIM-2 inhibitor 1, Yeast superoxide 98 and IMP-1 inh 2.
COc1ccc(Oc2coc3cc(O)ccc3c2=O)cc1 was read as PHOSPHO1 block 49, PvdQ acylase 9, VIM-2 inhibitor -1, Yeast superoxide 94 and IMP-1 inh 25*.
`Cc1ccc2nc3sc(C(=O)N4CCOCC4)c(N)c3cc2c1` gave PHOSPHO1 block 86*, PvdQ acylase -4, VIM-2 inhibitor -3, Yeast superoxide 108 and IMP-1 inh 0.
For COC(=O)C1=CO[C@@H](O[C@@H]2O[C@H](CO)[C@@H](O)[C@H](O)[C@H]2O)C2C1CC(O)O[C@H]2C (stereo partly drawn) the results were PvdQ acylase -13 and Yeast superoxide 108.
O=C(c1ccco1)N1CCN(Cc2nc(Cc3ccccc3)no2)CC1 was read as PHOSPHO1 block 60*, PvdQ acylase 2, VIM-2 inhibitor -2, Yeast superoxide 86 and IMP-1 inh -2.
`Cc1ccc(N/N=C/c2c(O)cc(C)oc2=O)cc1` gave PHOSPHO1 block 88*, PvdQ acylase 0, VIM-2 inhibitor -1, Yeast superoxide 79 and IMP-1 inh -4.
For Cn1c(=O)c(C(=O)Nc2ncccc2O)c(O)c2ccccc21 the results were PHOSPHO1 block 82*, PvdQ acylase 2, VIM-2 inhibitor 0, Yeast superoxide 92 and IMP-1 inh -4.
Screening CCn1c(COc2ccccc2C)nnc1SCC(=O)N1CCN(c2ccccc2)CC1 returned PHOSPHO1 block 18, PvdQ acylase -3, VIM-2 inhibitor 1, Yeast superoxide 87 and IMP-1 inh -3.
Screening O=C(c1ccc(N2CCCC2=O)cc1)N1CCN(c2ccccc2Cl)CC1 returned PvdQ acylase -9 and Yeast superoxide 45*.
NCCNC(=O)c1ncsc1-c1cccc(F)c1 was read as PvdQ acylase 3 and Yeast superoxide 81.
Screening COc1ccc(C(=O)CSc2nn3c(=O)c(C(C)(C)C)nnc3s2)cc1 returned PHOSPHO1 block -7, PvdQ acylase -11, VIM-2 inhibitor -4, Yeast superoxide 99 and IMP-1 inh -2.
`O=C(Cn1sc2ccccc2c1=O)NC12CC3CC(CC(C3)C1)C2` gave PHOSPHO1 block 84*, PvdQ acylase 8, VIM-2 inhibitor -2, Yeast superoxide 100 and IMP-1 inh -7.
Screening COc1ccc(-c2ccc3c(N)c(C(=O)c4cccc(OC)c4)sc3n2)cc1 returned PHOSPHO1 block 89*, PvdQ acylase 6, VIM-2 inhibitor 0, Yeast superoxide 99 and IMP-1 inh -1.
CCOC(=O)c1[nH]c2ccc(Br)cc2c1NC(=O)CCN1CCN(C(=O)OCC)CC1 was read as PHOSPHO1 block 65*, PvdQ acylase -8, VIM-2 inhibitor -1, Yeast superoxide 92 and IMP-1 inh -1.
CCn1c(COc2cccc(C)c2C)nnc1SCC(=O)N1CCN(c2ccc(OC)cc2)CC1 was read as PHOSPHO1 block 74*, PvdQ acylase -15, VIM-2 inhibitor -1, Yeast superoxide 92 and IMP-1 inh -2.
Screening COCCn1c(SCc2nc3ccccc3c(=O)[nH]2)nc2ccccc2c1=O returned PHOSPHO1 block 32, PvdQ acylase -6, VIM-2 inhibitor -1, Yeast superoxide 109 and IMP-1 inh -3.
For CCn1c(SCC(=O)Nc2nncs2)nnc1C(C)NC(=O)c1ccccc1Br (stereo not drawn) the results were PHOSPHO1 block 15, PvdQ acylase 10, VIM-2 inhibitor -1, Yeast superoxide 99 and IMP-1 inh -3.
For CN(C)C(=O)CSc1nc(-c2ccccc2)nc2c1CCCC2 the results were PHOSPHO1 block -4, PvdQ acylase -11, VIM-2 inhibitor 4, Yeast superoxide 99 and IMP-1 inh -1.
For OCCCNc1c2ccccc2nc2ccccc12 the results were PvdQ acylase 9, VIM-2 inhibitor 8.3*, Yeast superoxide 105 and IMP-1 inh -1.
c1ccc(-c2nc(NCCCN3CCOCC3)c3ccccc3n2)cc1 was read as PHOSPHO1 block 4, PvdQ acylase -15, VIM-2 inhibitor 10*, Yeast superoxide 88 and IMP-1 inh 1.
`Cc1cccc(NC(=O)C2CC(=O)n3cnnc3S2)c1` (stereo not drawn) gave PHOSPHO1 block 95*, PvdQ acylase -20, VIM-2 inhibitor -1, Yeast superoxide 99 and IMP-1 inh -5.
For CC(C)(C)OC(=O)C[C@H]1C/C=C\C[C@@H](CC(=O)NCCO)C(=O)NC[C@@H](c2ccccc2)OC1=O the results were PvdQ acylase -5 and Yeast superoxide 85.
For CCn1c(SCC(=O)N2CCOCC2)nnc1C(C)NC(=O)c1ccccc1 (stereo not drawn) the results were PHOSPHO1 block 63*, PvdQ acylase 1, VIM-2 inhibitor -4, Yeast superoxide 101 and IMP-1 inh -3.
For COc1c(O)cc2oc(-c3ccc(O)cc3)cc(=O)c2c1O the results were PHOSPHO1 block 13, PvdQ acylase 0 and Yeast superoxide 101.
`COC(=O)c1ccc(CSc2nc3ccccc3c(=O)n2-c2ccc(OC)c(OC)c2)o1` gave PHOSPHO1 block 24, PvdQ acylase -3, VIM-2 inhibitor -3, Yeast superoxide 99 and IMP-1 inh -5.
`O=C(Nc1ccc(Br)cc1)c1cc(-c2ccncc2)nc2ccccc12` gave PvdQ acylase -16 and Yeast superoxide 103.
`O=C1c2ccccc2C(=O)N1Cc1ccco1` gave PHOSPHO1 block 39, PvdQ acylase 0, VIM-2 inhibitor -4, Yeast superoxide 83 and IMP-1 inh -4.
CCOc1ccc(NC(=O)CN2CCN(CC(=O)Nc3ccccc3OC)CC2)cc1 was read as PHOSPHO1 block 9, PvdQ acylase -17, VIM-2 inhibitor -1, Yeast superoxide 92 and IMP-1 inh -1.
Screening Nc1c(C(=O)c2ccc(Cl)cc2)oc2ccccc12 returned PHOSPHO1 block 6, PvdQ acylase 10, VIM-2 inhibitor -3, Yeast superoxide 109 and IMP-1 inh -2.
Cc1nn(CCCC(=O)NCCCN2CCN(C)CC2)c(=O)c2c1sc1ccccc12 was read as PHOSPHO1 block 22, PvdQ acylase -6, VIM-2 inhibitor 12*, Yeast superoxide 98 and IMP-1 inh -2.
For COc1ccc2nc(NC(=O)CSc3nc(C)cc(=O)[nH]3)sc2c1 the results were PHOSPHO1 block 74*, PvdQ acylase 5, VIM-2 inhibitor -1, Yeast superoxide 90 and IMP-1 inh -2.
